What all share (assay type): cell-based, human
One experiment concerns PSA expression. Nature of the experiment: PSA expression by Western blot in LNCaP expressing AR-V7. Conditions: LNCaP stably expressing AR-V7, 10μM, 24 hrs. The method in brief:
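Cells were lysed in 1x SDS sample buffer (1 × 10^7 cells/ml) and boiled 5 min. PSA and AR levels were assessed by SDS-PAGE and Western blot.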
In general terms: Immunoblotting shows a protein as a band on a membrane.

The test system of experiment [1] is LNCaP expressing both wild-type and constitutively active AR splice variant AR-V7. The experiment can be described thus: Cell viability. The following applies: LNCaP AR-V7, 96 hours, CellTiter Blue, XLfit.
The test system of experiment [2] is castration-resistant PC-3 PC cells. Nature of the experiment: Cell viability. The following applies: Homo sapiens, 96 h.
For experiment [3], the system named is AR transcriptional activity. The experiment can be described thus: AR luciferase reporter assay in LNCaP expressing AR-V7. The following applies: LNCaP stably expressing AR-V7, luciferase, 8 hrs. For orientation: Reporter assays use an easily measured gene product as a stand-in for the process of interest.
For experiment [4], the system named is castration-resistant DU-145 PC cells. The experiment can be described thus: Cell viability. The following applies: DU-145, 96 hours, CellTiter Blue.
Experiment [5] has as its system androgen-dependent LNCaP PC cells. The experiment can be described thus: Cell viability. Conditions: Homo sapiens, 96 h.
The subject of experiment [6] is AR transcriptional activity. Nature of the experiment: AR luciferase reporter assay in LNCaP with R1881. Conditions: R1881 2.5nM, 8 hrs.

As for `O=C(c1cc(Cc2n[nH]c(=O)c3ccccc23)ccc1F)N1CCN(C(=O)C2CC2)CC1` [Olaparib, reference compound], the “effect on PSA expression” value with PSA expression is listed as “negligible inhibitory effect”. The ED20 in experiment [1] was 7.3 µM; in experiment [4], 1.2 µM. Besides, the ED50 was found to be 61.9 µM in experiment [1] and 7.4 µM in experiment [4]. Also, the ED70 in experiment [1] is 228.7 µM; in experiment [4], 22.0 µM. In addition, the ED90 amounted to 1835 µM in experiment [1] and 125.8 µM in experiment [4]. Besides, the figures for the IC20 in experiment [2] (read-out: ED20) and in experiment [5] (read-out: ED20) were 0.9 µM and 0.7 µM, respectively. Further, the IC50 amounted to 9.3 µM in experiment [2] (read-out: ED50) and 20.4 µM in experiment [5] (read-out: ED50). The IC70 in experiment [2] (read-out: ED70) amounted to 39 µM; in experiment [5] (read-out: ED70), 163 µM. The figures for the IC90 in experiment [2] (read-out: ED90) and in experiment [5] (read-out: ED90) were 384 µM and 4450 µM, respectively. In addition, in experiment [3], the “effect on AR transcriptional activity” value is given as “negligible inhibitory effect”. In addition, in experiment [6], the “effect on R1881-mediated AR transcriptional activity” value is “only weak inhibitory effects”.

The values above are taken from PMC6702078 (Biochemical pharmacology, 2019).
